# From ChEMBL document CHEMBL3804761, “Synthesis of a stable and orally bioavailable englerin analogue” (Bioorg Med Chem Lett, 2016)
# How the values were obtained:
# Format in all cases: functional
# [1] = Growth inhibition of human SF539 cells assessed as cell growth at 10 uM incubated for 48 hrs by sulforhodamine B assay relative to control; conditions: SF-539, 48 h, read-out: Activity
# Outline: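 Single-dose screen in the NCI 60-cell-line panel at one final concentration of 10 µM. Two-day drug exposure with a sulforhodamine B endpoint. Values are growth percent for each cell line.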
# SK-MEL-28 = assay: Growth inhibition of human SK-MEL-28 cells assessed as cell growth at 10 uM incubated for 48 hrs by sulforhodamine B assay relative to control; conditions: SK-MEL-28, 48 h, read-out: Activity
# Outline: (§1)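 Run in the standard NCI 60-cell-line screen. Cells were exposed to drug for two days, and the read-out was sulforhodamine B staining. Compound was tested at a single final concentration of 10 µM in every line, and results are reported as growth percent.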
# SK-MEL-5 [2] = assay: Growth inhibition of human SK-MEL-5 cells assessed as cell growth at 10 uM incubated for 48 hrs by sulforhodamine B assay relative to control; conditions: SK-MEL-5, 48 h, read-out: Activity; outline: as §1
# [3] = Growth inhibition of human UACC62 cells assessed as cell growth at 10 uM incubated for 48 hrs by sulforhodamine B assay relative to control; conditions: UACC-62, 48 h, read-out: Activity
# Outline: (§2)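 NCI 60-cell line standard protocol, one-dose screen: single final concentration 10 µM, 2-day drug exposure, sulforhodamine B (SRB) endpoint; read-out is growth percent relative to untreated control.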
# [4] = Growth inhibition of human SKOV3 cells assessed as cell growth at 10 uM incubated for 48 hrs by sulforhodamine B assay relative to control; conditions: SK-OV-3, 48 h, read-out: Activity; outline: as §1
# SN12C = assay: Growth inhibition of human SN12C cells assessed as cell growth at 10 uM incubated for 48 hrs by sulforhodamine B assay relative to control; conditions: read-out: Activity; outline: as §1
# [5] = Growth inhibition of human UO31 cells assessed as cell growth at 10 uM incubated for 48 hrs by sulforhodamine B assay relative to control; conditions: UO-31, 48 h, read-out: Activity; outline: as §2
# T47D = assay: Growth inhibition of human T47D cells assessed as cell growth at 10 uM incubated for 48 hrs by sulforhodamine B assay relative to control; conditions: read-out: Activity; outline: as §2
# CCRF-CEM = assay: Growth inhibition of human CCRF-CEM cells incubated for 48 hrs by sulforhodamine B assay
# Outline: (§3)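 NCI 60-cell-line panel, standard protocol. Cells exposed to compound for two days, growth read by sulforhodamine B staining. Tested at five 10-fold dilutions, top concentration 100 µM, to give dose-response curves.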
# [6] = Growth inhibition of human MOLT4 cells incubated for 48 hrs by sulforhodamine B assay; conditions: MOLT-4, 48 h; outline: as §3
# [7] = Growth inhibition of human HOP62 cells incubated for 48 hrs by sulforhodamine B assay; conditions: HOP-62, 48 h; outline: as §3
# [8] = Growth inhibition of human HOP92 cells incubated for 48 hrs by sulforhodamine B assay; conditions: HOP-92, 48 h; outline: as §3
# NCI-H226 [9] = assay: Growth inhibition of human NCI-H226 cells incubated for 48 hrs by sulforhodamine B assay; conditions: NCI-H226, 48 h; outline: as §3
# NCI-H322M = assay: Growth inhibition of human NCI-H322M cells incubated for 48 hrs by sulforhodamine B assay; outline: as §3
# NCI-H522 [10] = assay: Growth inhibition of human NCI-H522 cells incubated for 48 hrs by sulforhodamine B assay; conditions: NCI-H522, 48 h; outline: as §3
# [11] = Growth inhibition of human SNB19 cells incubated for 48 hrs by sulforhodamine B assay; conditions: SNB-19, 48 h
# Outline: (§4)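 Tested in the standard NCI 60-cell-line protocol with two-day drug exposure and a sulforhodamine B endpoint. Compounds were first screened at a single final concentration of 10 µM, reported as growth percent. They were then run as five 10-fold dilutions starting from a high concentration of 100 µM to give dose-response curves.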
# SK-MEL-5 [12] = assay: Growth inhibition of human SK-MEL-5 cells incubated for 48 hrs by sulforhodamine B assay; conditions: SK-MEL-5, 48 h; outline: as §3
# [13] = Growth inhibition of human OVCAR4 cells incubated for 48 hrs by sulforhodamine B assay; conditions: OVCAR-4, 48 h; outline: as §3
# [14] = Growth inhibition of human SKOV3 cells incubated for 48 hrs by sulforhodamine B assay; conditions: SK-OV-3, 48 h; outline: as §4
# A498 = assay: Growth inhibition of human A498 cells incubated for 48 hrs by sulforhodamine B assay; conditions: A498, 48 h
# [15] = Growth inhibition of human RXF393 cells incubated for 48 hrs by sulforhodamine B assay; conditions: RXF 393, 48 h
# Outline: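 Run in the NCI 60-cell-line protocol, with 2-day drug exposure and sulforhodamine B read-out. Dose-response testing used five 10-fold dilutions starting from a high concentration of 100 µM.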
# [16] = Growth inhibition of human TK10 cells incubated for 48 hrs by sulforhodamine B assay; conditions: TK-10, 48 h; outline: as §4
# [17] = Growth inhibition of human UO31 cells incubated for 48 hrs by sulforhodamine B assay; conditions: UO-31, 48 h; outline: as §4
# [18] = Growth inhibition of human PC3 cells incubated for 48 hrs by sulforhodamine B assay; conditions: PC-3, 48 h; outline: as §3
# A549 = assay: Growth inhibition of human A549/ATCC cells assessed as cell growth at 10 uM incubated for 48 hrs by sulforhodamine B assay relative to control; conditions: A549, 48 h, read-out: Activity; outline: as §1
# NCI-H226 [19] = assay: Growth inhibition of human NCI-H226 cells assessed as cell growth at 10 uM incubated for 48 hrs by sulforhodamine B assay relative to control; conditions: NCI-H226, 48 h, read-out: Activity; outline: as §1
# NCI-H460 = assay: Growth inhibition of human NCI-H460 cells assessed as cell growth at 10 uM incubated for 48 hrs by sulforhodamine B assay relative to control; conditions: NCI-H460, 48 h, read-out: Activity; outline: as §1
# NCI-H522 [20] = assay: Growth inhibition of human NCI-H522 cells assessed as cell growth at 10 uM incubated for 48 hrs by sulforhodamine B assay relative to control; conditions: NCI-H522, 48 h, read-out: Activity; outline: as §1
# [21] = read-out: pLC50 (the source's name) (converted)
structure (smiles),measurement,setting,value
CC(C)[C@@]12C[C@@H](NC(=O)CO)[C@@](C)(O1)[C@@H]1CC[C@@H](C)[C@H]1[C@@H]2OC(=O)c1ccc2ccccc2c1,growth at 10 µM,[1],84.6%
same,growth at 10 µM,SK-MEL-28,93.2%
same,growth at 10 µM,SK-MEL-5 [2],93.5%
same,growth at 10 µM,[3],85%
same,growth at 10 µM,[4],96.4%
same,growth at 10 µM,SN12C,66.7%
same,growth at 10 µM,[5],63.3%
same,growth at 10 µM,T47D,67.9%
same,GI50,CCRF-CEM,15.8 µM
same,CC50,CCRF-CEM; [21],75.9 µM
same,TGI,CCRF-CEM; read-out: pTGI (converted),34.7 µM
same,GI50,[6],18.6 µM
same,LC50,[6],89.1 µM
same,TGI,[6]; read-out: pTGI (converted),40.7 µM
same,GI50,[7],15.1 µM
same,LC50,[7],55 µM
same,TGI,[7]; read-out: pTGI (converted),28.8 µM
same,GI50,[8],9.33 µM
same,LC50,[8],52.5 µM
same,TGI,[8]; read-out: pTGI (converted),22.9 µM
same,GI50,NCI-H226 [9],13.2 µM
same,LC50,NCI-H226 [9],85.1 µM
same,TGI,NCI-H226 [9]; read-out: pTGI (converted),33.1 µM
same,GI50,NCI-H322M,13.5 µM
same,LC50,NCI-H322M,52.5 µM
same,TGI,NCI-H322M; read-out: pTGI (converted),26.9 µM
same,GI50,NCI-H522 [10],15.5 µM
same,LC50,NCI-H522 [10],56.2 µM
same,TGI,NCI-H522 [10]; read-out: pTGI (converted),29.5 µM
same,GI50,[11],16.2 µM
same,CC50,[11]; [21],60.3 µM
same,TGI,[11]; read-out: pTGI (converted),31.6 µM
same,GI50,SK-MEL-5 [12],16.6 µM
same,LC50,SK-MEL-5 [12],56.2 µM
same,TGI,SK-MEL-5 [12]; read-out: pTGI (converted),30.9 µM
same,GI50,[13],16.2 µM
same,LC50 (concentration killing 50% of cells),[13],61.7 µM
same,TGI,[13]; read-out: pTGI (converted),31.6 µM
same,GI50,[14],15.8 µM
same,LC50,[14],56.2 µM
same,TGI,[14]; read-out: pTGI (converted),30.2 µM
same,LC50,A498,29.5 µM
same,GI50,A498; read-out: GI50,1.62 µM
same,GI50,A498; read-out: pGI50 (converted),1.62 µM
same,TGI,A498; read-out: pTGI (converted),6.31 µM
same,GI50,[15],6.17 µM
same,CC50,[15]; [21],49 µM
same,TGI,[15]; read-out: pTGI (converted),20.4 µM
same,GI50,[16],19.1 µM
same,CC50,[16]; [21],60.3 µM
same,TGI,[16]; read-out: pTGI (converted),33.9 µM
same,GI50,[17],11.5 µM
same,CC50,[17]; [21],50.1 µM
same,TGI,[17]; read-out: pTGI (converted),24 µM
same,GI50,[18],12 µM
same,CC50,[18]; [21],52.5 µM
same,TGI,[18]; read-out: pTGI (converted),25.1 µM
same,growth at 10 µM,A549,81%
same,growth at 10 µM,NCI-H226 [19],90.2%
same,growth at 10 µM,NCI-H460,92.6%
same,growth at 10 µM,NCI-H522 [20],77.7%
